Screens (PubChem BioAssay)
PolyA inh: blocks polyadenylation in yeast reporter cells. AID 1875. 0.02% of 300,000 active. S. cerevisiae SKY197-pL101 polyadenylation reporter, beta-gal luminescence; efflux-impaired pdr1/pdr3 knockout yeast; score 100 = 6 SD above DMSO. activity score, % at 12 µM;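 active = lowest replicate activity score at least 50, where 100 means six control SD above control mean; inconclusive = lowest score under 50 but half or more replicates reach 50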;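 also: yeast exposed to compound for 9 h at 30 °C; higher score means more reporter readthrough which indicates perturbed polyadenylation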
AI-2 QS mod: modulates the Vibrio harveyi AI-2 quorum sensing system; 0.4% of 300,000 active; Vibrio harveyi JMH597 AI-2 luminescence/OD600 ratio, 9 h; stronger effect = lower value; strain lacks LuxN and CqsS sensors; 0 = neutral-control median; activity change, % at 7.5 µM; in the data active = activity change below about -75%, passing the limit was not always enough; inconclusive = no clear call, values can overlap the other calls;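 also: luminescence divided by OD600 gain over 9 h not by final OD600 alone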
Efflux pump mplx: inhibitors of Candida antifungal efflux pumps expressed in yeast. S. cerevisiae Candida pump triplex, Nile Red efflux. inhibition, % at 10 µM. 0.44% of 330,000 active;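 active = plate passing quality check with inhibition over a set limit, or well fluorescence over plate mean plus 4 SD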;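 also: Nile Red retained in pooled yeast measured as flow cytometry median fluorescence; 0% = buffer negative control and 100% = Enniatin B positive control; higher means more Nile Red kept so more efflux inhibition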
T cruzi inh: blocks replication of Trypanosoma cruzi; T. cruzi beta-gal in NIH3T3, luminescence, 90 h; inhibition, % (test concentration not listed); 1.4% of 300,000 active; AID 1885;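 active = mean inhibition across valid replicates above about 55%, limit read from the data; inconclusive = mean below that limit but half or more replicates reach it; inactive = mean below it, under half of replicates reach it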;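 also: signal also drops with host cell toxicity which is not excluded here; 0% = plate median of DMSO wells and 100% = zero luminescence signal; higher percent means less beta-gal luminescence so fewer parasites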
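Assay system: NIH/3T3 fibroblasts plus reporter T. cruzi. Amount: NIH/3T3 cells, 5,000 per well. Buffer or medium: DMEM, 2% fetal bovine serum. Doses: compound pinned at 50 nL/well, DMSO. Schedule: ≥90 h infection period, 3 h prior cell attachment. Signal: luminescent β-galactosidase signal after 60 min lysis. Read-out: parasite load inhibition, %.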
HDAC3 inh: inhibitors of human histone deacetylase 3 | O15379 | recombinant HDAC3, fluorogenic peptide/trypsin coupled, fluorescence | inhibition, % at 8.3 µM | 0.15% of 320,000 active | AID 2718; in the data active = inhibition above about 26%, passing the limit was not always enough; inconclusive = no clear call, values can overlap the other calls
Target sequence (O15379 whole entry, looked up): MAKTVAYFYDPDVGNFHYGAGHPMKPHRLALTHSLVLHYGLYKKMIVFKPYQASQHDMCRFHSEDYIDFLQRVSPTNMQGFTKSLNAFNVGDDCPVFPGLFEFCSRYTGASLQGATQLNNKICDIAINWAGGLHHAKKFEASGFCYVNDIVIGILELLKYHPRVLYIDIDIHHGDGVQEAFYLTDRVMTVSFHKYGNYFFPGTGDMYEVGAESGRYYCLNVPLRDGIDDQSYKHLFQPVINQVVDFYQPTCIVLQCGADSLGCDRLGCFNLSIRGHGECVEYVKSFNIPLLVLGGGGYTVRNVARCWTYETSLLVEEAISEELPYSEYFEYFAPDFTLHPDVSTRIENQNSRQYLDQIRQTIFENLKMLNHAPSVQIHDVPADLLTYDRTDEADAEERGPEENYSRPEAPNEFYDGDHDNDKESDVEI
* marks the source's active call; other numbers are inactive results; ? = inconclusive; / = no result shown. Compounds with a hit are over-represented: about 2.2% of the library has one in this group of screens.

SMILES | PolyA inh | AI-2 QS mod | Efflux pump mplx | T cruzi inh | HDAC3 inh
COc1cc(SC)ccc1C(=O)Nc1ccc2ncccc2c1 | -2.8 | -0.6 | 0.0 | 11.9 | -1.8
c1ccc(CSc2ccc(-c3ccco3)nn2)cc1 | -12.9 | -77.2* | -0.6 | -4.7 | /
CCn1c(SCC(=O)O)nnc1-c1ccc(S(=O)(=O)N2CCCC2)cc1 | 17.1 | 26.1 | -0.8 | -16.4 | -15.4
CCc1cccc(CN2CCC(CNC(=O)Nc3ccc(Cl)cc3)CC2)c1 | 8.7 | 14.6 | 0.4 | 57.3* | 3.6
Cc1cc(/C=C2/NC(=O)N(Cc3ccccc3F)C2=O)c(C)n1-c1ccccn1 | -1.7 | -1.0 | 0.0 | 3.6 | 44.1*
O=C(Cc1ccc(Cl)cc1)NNC(=S)NC(=O)c1cccnc1 | 22.4 | -87.6* | 0.1 | -7.9 | 7.1
Cc1cc(S(=O)(=O)c2ccc([N+](=O)[O-])cn2)ccc1Br | -18.6 | 30.2 | 0.1 | 15.0 | 2.1
Cc1cccc(OCc2n(CC(=O)OC3CC(C)CCC3C(C)C)c3ccccc3[n+]2C)c1 (stereo not drawn) | -5.8 | 36.9 | -0.1 | 64.5* | 9.0
Cc1conc1NC(c1cccs1)c1ccc2cccnc2c1O (stereo not drawn) | -26.4 | 42.7 | -0.2 | 29.1 | 10.2
CCCn1c2c(c(=N)c3c1CCC3)CCC2 | 18.4 | 4.5 | -0.1 | 45.3 | -0.5
CSc1nnnn1-c1ccc(C(=O)O)cc1 | -0.4 | 7.1 | -0.1 | -11.7 | -3.6
Nc1cc(OC(=O)c2ccc(F)cc2)nn1S(=O)(=O)c1ccccc1 | 5.7 | 9.5 | 0.0 | -12.6 | 58.7*
CCc1cccc(NC(=O)CNC(=O)N2CC(=O)Nc3ccccc32)c1 | -20.8 | 19.3 | -0.1 | 6.4 | 9.3
COc1ccc(-n2c(C)cc(C(=O)CCl)c2C)cc1 | -20.3 | -86.7* | -0.1 | 43.1 | 2.4
CCOc1ccc(CCNC(=O)c2cc(-c3ccccc3)c(N3CCOCC3)s2)cc1 | 1.8 | 9.0 | -0.1 | 57.8* | 2.8
COc1ccc(CCNC(=O)CN(c2cc(OC)ccc2OC)S(=O)(=O)c2ccccc2)cc1 | -26.5 | 20.5 | -0.4 | 13.5 | -6.4
COc1ccc(-c2noc(Cc3ccc(Cl)cc3)n2)cc1OC | -4.9 | -9.8 | 0.1 | 10.3 | -13.8
O=C(CCCCCNC(=S)Nc1ccccc1)C[N+](=O)[O-] | -13.8 | 19.1 | -0.2 | 3.5 | 28.8*
O=C(c1ccc(-c2ccccc2)cc1)C1CCCN(Cc2ccncc2)C1 (stereo not drawn) | -1.1 | 4.9 | 0.3 | 54.8* | 8.6
C/C(=N\NC(=O)c1ccc(Cl)c(Cl)c1)c1ccc(Br)s1 | 0.4 | 29.7 | -0.2 | 70.1* | -1.1
CCCC(=O)Nc1nc(C)c(-c2csc(Nc3ccc(Cl)cc3)n2)s1 | 24.5 | 9.9 | / | 33.3 | -4.2
Cc1cc(C)c2c(N)c(S(=O)c3ccc(C(C)(C)C)cc3)sc2n1 (stereo not drawn) | -32.1 | 18.8 | 0.1 | 20.7 | 5.6
Cn1c(CN2CCCC(C(=O)c3ccc4c(c3)OCO4)C2)nc2ccccc21 (stereo not drawn) | 1.4 | -1.2 | 0.3 | 72.7* | 1.7
COc1cc(/C=C(\C#N)c2nc3ccccc3[nH]2)c([N+](=O)[O-])cc1OCc1ccccc1 | -17.8 | 34.8 | -0.1 | 47.3 | -7.3
C/C(=N\NC(=O)c1cccc2ccccc12)c1ccccn1 | -36.0 | 62.9 | / | 63.9* | /
SMILES | PolyA inh | AI-2 QS mod | Efflux pump mplx | T cruzi inh | HDAC3 inh
COc1c(F)c(F)c(C(=O)Nc2ccc(NC(=O)Cc3ccccc3)cc2)c(F)c1F | -1.4 | 22.9 | -0.2 | 2.3 | 2.1
CC(C)c1ccc(NC(=O)c2cc3c(=O)n(C)c4ccccc4c3n2C)cc1 | 0.5 | 12.3 | 0.2 | 60.3* | /
Cc1cc(N2C(=O)C3C4CCC(C4)C3C2=O)no1 (stereo not drawn) | 4.6 | 24.1 | 0.2 | -13.7 | -3.6
CCOC(=O)N1CCN(C(=O)c2oc3ccc(S(=O)(=O)N4CCCCCC4)cc3c2C)CC1 | -2.0 | 16.4 | -0.1 | 64.7* | -6.5
COC(=O)/C=C1\N/C(=N\c2nc(C)cc(C)n2)N(c2ccc(Cl)cc2)C1=O | 2.9 | 24.0 | 0.2 | -21.3 | 0.2
CCc1ccc(C(=O)COC(=O)C2CCN(c3ccc(C(F)(F)F)cn3)CC2)cc1 | -0.4 | -0.1 | 0.2 | -5.9 | 1.1
O=C(Cc1ccccc1)Nc1ccc(C(=O)NCC2COc3ccccc3O2)cc1 (stereo not drawn) | -7.8 | 29.3 | 0.0 | 4.2 | 2.3
Cc1cc(C)n(CCC(=O)N2CCCC(Nc3ccc(F)cc3)C2)n1 (stereo not drawn) | 5.4 | 20.1 | -0.4 | -3.6 | 3.3
Cc1ccc(/C=N/NC(=O)c2cccc(S(=O)(=O)N3CCOCC3)c2)o1 | 3.4 | -5.7 | -0.3 | 1.8 | 2.4
COc1ccc(CN2CCCC(CO)(Cc3ccc(F)cc3)C2)cc1C (stereo not drawn) | -1.3 | 4.5 | 0.1 | 57.8* | -4.4
COc1ccc2c(c1)C(C)=CC(C)(C)N2S(=O)(=O)c1ccc(NC(C)=O)cc1 | 0.5 | 3.5 | 0.4 | 45.8 | 0.6
O=C(O)c1cccc(NC(=O)C23CC4CC(C2)CC(n2cnc(Cl)n2)(C4)C3)c1 | 13.2 | 31.1 | -0.1 | -22.0 | -4.8
CCOC(=O)C1CCN(CCC(=O)Nc2ccc(F)cc2)CC1 | 25.1 | 3.6 | 0.1 | -9.6 | -6.7
CCC1CCc2sc(C(=O)NCC(c3ccc(OC)cc3)N3CCCC3)cc2C1 (stereo not drawn) | -3.1 | 13.1 | 0.2 | 66.1* | 1.0
O=C(NCC1CCCO1)C(=O)N/N=C/c1cc(Cl)ccc1O (stereo not drawn) | 21.9 | -89.5* | 0.1 | 0.5 | 3.2
COc1ccc(C2CC(=O)N3CN(Cc4ccco4)CSC3=C2C#N)cc1 (stereo not drawn) | 1.4 | 18.9 | 0.0 | 7.4 | 36.9*
c1ccc(-c2nc(-n3ccnc3)nc(-n3ccnc3)n2)cc1 | -33.8 | 6.1 | 0.0 | 1.2 | -0.4
C/C(=N\NC(=O)c1cc(-c2cccc([N+](=O)[O-])c2)n[nH]1)c1ccccc1O | 19.1 | 34.9 | 0.1 | 60.8* | -0.1
COc1ccccc1Nc1nc(-c2ccccc2)nc2ccccc12 | -11.5 | 7.0 | 0.1 | 50.3 | -7.6
CN1/C(=C\C(=O)C[n+]2ccc3ccccc3c2)C(C)(C)c2ccccc21 | -6.9 | 10.9 | / | 61.1* | /
N#CN1CCC(NS(=O)(=O)c2ccc(C(F)(F)F)cc2)C1 (stereo not drawn) | / | / | 0.3 | / | 1.5
COc1ccc(CCNCc2cc(C)n(-c3ccc(OC)cc3)c2C)cc1 | -0.3 | 23.6 | 2.8 | 65.5* | -4.2
CCC(CC)c1nnc(NC(=O)CN2C(=O)c3ccccc3C2=O)s1 | 3.0 | -50.1 | 0.2 | -20.8 | -2.4
CCC1=C(OC(=O)N(CC)CC)N2C(=O)OC(=NCCOC)[C@]2(Cc2ccccc2)[C@H]2C1=CC[C@H]1C(=O)N(CC(=O)OC)C(=O)[C@H]12 | 20.5 | 24.2 | 0.1 | -2.5 | -6.5
Cc1nc(Nc2cccc(C(C)O)c2)c2nnn(Cc3ccccc3F)c2n1 (stereo not drawn) | 9.8 | 25.4 | 0.0 | 13.7 | 5.7
Cc1cccc(Nc2nc(N3CCOCC3)nc(N3CCOCC3)n2)c1 | -5.2 | 29.7 | -0.1 | 55.7* | 3.9
COc1cccc(C(Nc2ccccn2)c2c(NC(=O)c3ccco3)sc(C)c2C)c1 (stereo not drawn) | 2.4 | 15.8 | -0.1 | 59.2* | 5.6
COC(=O)c1ccc(NC(=O)C(OC)c2ccccc2)cc1 (stereo not drawn) | -11.0 | 15.6 | 0.0 | -3.7 | -2.9
Cc1ccc(C)c(N2CCN(C(=O)CCc3nc(-c4ccccc4Cl)no3)CC2)c1 | / | / | 0.0 | / | /
